# Assay results gathered from unrelated publications.
# Each line is one published result; the experiments were not run side by side.
SMILES,system,conditions,measurement,value
O=C(O)C1CCN(c2ncc(-c3ccc4c(c3)OCCCO4)s2)CC1,"male Swiss mouse, plasma","oral, 30 mg/kg, 4 h, single dose",concentration,3890 ng/mL
CC(C)(Nc1nc(-c2ccccn2)nc2ccccc12)c1ccccn1,"female BALB/c mouse, plasma","oral, 50 mg/kg, 2 h",concentration,4230 ng/mL
CC(C)(O)c1ccccc1-c1ccc2[nH]c(/C=C/c3ccc(C(F)(F)F)cc3)nc2c1,"male human, plasma","oral, 15 mg, single dose, fasted, healthy volunteers",MRT,84 h
CC(C)(C)c1ccc(O)c(CN(Cc2cc(C(C)(C)C)ccc2O)C2CCC(NC(N)=O)CC2)c1 (centres unmarked),"male C57BL/6 mouse, plasma","intraperitoneal, 5 mg/kg, single dose",half-life,2.4 h
CC(C)Oc1cccc(-c2cnc(N3CCC(C(N)=O)CC3)s2)c1,"male Swiss mouse, plasma","oral, 30 mg/kg, 8 h, single dose",concentration,8.49 ng/mL
O=c1nc(N2CCN(CC3CCCCC3)CC2)sc2c([N+](=O)[O-])cc(C(F)(F)F)cc12,"CD-1 mouse, plasma","intravenous, 10 mg/kg, 4 h",concentration,139 ng/mL
c1cnc2ccc(Nc3nc(NC4CC4)c4nc[nH]c4n3)cc2c1,"human, plasma","oral, 100 mg/m², patients",MRT(0-t),8.1 h
CC(C)CN(C[C@@H](O)[C@H](Cc1ccccc1)NC(=O)O[C@H]1CO[C@H]2OCC[C@H]21)S(=O)(=O)c1ccc(N)cc1,"BALB/c mouse, brain","intravenous, 2.5 mg/kg, 6 h",concentration,1.36 ng/g
